ChEMBL document CHEMBL3112392, “Cytotoxicity and DNA binding property of triphenylethylene-coumarin hybrids with two amino side chains” (Bioorg Med Chem Lett, 2014)
pIC50: −log10 of the molar value. Activity calls are given as the source filed them. No cut-off for these calls is given here.

What was measured:
MCF7 = assay: Cytotoxicity against human MCF7 cells after 48 hrs by MTT assay; assay type: functional, cell-based; conditions: for pIC50: MCF7, 48 h
Outline: (§1)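 Antiproliferative screen in human tumour lines; IC50 values derived, with cisplatin as positive control.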

K562 = assay: Cytotoxicity against human K562 cells after 48 hrs by MTT assay; assay type: functional, cell-based; conditions: for pIC50: K562, 48 h; outline: as §1
[1] = Cytotoxicity against mouse skull osteoblasts at 1 uM after 48 hrs by MTT assay relative to control; assay type: cell-based; conditions: osteoblast
Outline: (§2)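 Primary osteoblasts were isolated from newborn mouse skull and exposed to compounds at five concentrations for 48 h. Induced cell death was measured by MTT assay and expressed as % cytotoxicity.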

[2] = Cytotoxicity against mouse skull osteoblasts at 20 uM after 48 hrs by MTT assay relative to control; assay type: cell-based; conditions: osteoblast; outline: as §2
DNA [3] = assay: Binding affinity to calf thymus DNA assessed as melting temperature at 5 uM after 10 mins by thermal denaturation assay (reference value: 67 degC); assay type: nucleic-acid assay; conditions: Bos taurus
[4] = Cytotoxicity against mouse skull osteoblasts at 40 uM after 48 hrs by MTT assay relative to control; assay type: cell-based; conditions: osteoblast; outline: as §2
DNA [5] = assay: Binding affinity to calf thymus DNA assessed as intercalation at 20 uM after 10 mins measured at 350 to 500 nm wavelength by circular dichroism spectroscopic analysis; assay type: nucleic-acid assay; conditions: Bos taurus
Outline: (§3)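 Circular dichroism: spectra of Ct-DNA (5.0 × 10^-5 M) recorded with or without compound (2.0 × 10^-5 M). Buffer was 10 mM phosphate pH 7.4 with 50 mM NaCl and 2% DMSO, at 25 °C.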

DNA [6] = assay: Binding affinity to calf thymus DNA assessed as change in melting temperature at 5 uM after 10 mins by thermal denaturation assay; assay type: nucleic-acid assay; conditions: Bos taurus
A549 = assay: Cytotoxicity against human A549 cells after 48 hrs by MTT assay; assay type: functional, cell-based; conditions: A549, 48 h; outline: as §1
[7] = Cytotoxicity against mouse skull osteoblasts at 10 uM after 48 hrs by MTT assay relative to control; assay type: cell-based; conditions: osteoblast; outline: as §2
HeLa = assay: Cytotoxicity against human HeLa cells after 48 hrs by MTT assay; assay type: functional, cell-based; outline: as §1
DNA [8] = assay: Binding affinity to calf thymus DNA assessed as decrease in intensity of negative band at 20 uM after 10 mins measured at 246 nm wavelength by circular dichroism spectroscopic analysis; assay type: nucleic-acid assay; conditions: Bos taurus; outline: as §3
DNA [9] = assay: Binding affinity to calf thymus DNA assessed as increase in intensity of positive band at 20 uM after 10 mins measured at 277 nm wavelength by circular dichroism spectroscopic analysis; assay type: nucleic-acid assay; conditions: Bos taurus; outline: as §3
[10] = Cytotoxicity against mouse skull osteoblasts at 100 uM after 48 hrs by MTT assay relative to control; assay type: cell-based; conditions: osteoblast; outline: as §2
DNA [11] = assay: Binding affinity to calf thymus DNA assessed as hyperchromicity at 10 uM after 10 mins by UV-vis spectrophotometric analysis; assay type: nucleic-acid assay; conditions: Bos taurus
Outline: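 UV–vis absorption titration: 1.0 × 10^-5 M compound in 10 mM phosphate buffer pH 7.4 with 50 mM NaCl and 2% DMSO at 25 °C, with increasing Ct-DNA. Spectral changes were followed, and binding was fitted at the absorption maximum.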

DNA [12] = assay: Binding affinity to calf thymus DNA after 10 mins by Stern-Volmer plot analysis; assay type: nucleic-acid assay; conditions: Bos taurus
Outline: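 Fluorescence titration: 5.0 × 10^-5 M compound in 10 mM phosphate buffer pH 7.4 with 50 mM NaCl and 2% DMSO at 25 °C, Ct-DNA added stepwise. Excitation wavelength set per compound (318–339 nm); excitation and emission slits 10.0 nm; emission read near 455 nm. F/F0 plotted against Ct-DNA concentration and analysed by Stern–Volmer plot.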

Tm (DNA [3]) [°C]	Activity (DNA [5])	ΔTm (DNA [6]) [°C]	Activity (DNA [8])	Activity (DNA [9])	Activity (DNA [11]) [%]	Kb (DNA [12])	SMILES	pIC50 (MCF7)	pIC50 (K562)	Activity [1] [%]	Activity [2] [%]	Activity [4] [%]	pIC50 (A549)	Activity [7] [%]	pIC50 (HeLa)	Activity [10] [%]	Activity (MCF7)	Activity (K562)
69.2	Active	2.2	Active	Active	8	5.2 ×10³ /M	CN1CCN(CCOc2ccc(-c3c(-c4ccccc4)c4ccc(OCCN5CCN(C)CC5)cc4oc3=O)cc2)CC1	5.46	5.49	-2.4	3.2	14.6	5.33	0.6	5.43	31.6	–	–
70	Active	3	Active	Active	16	1.2 ×10⁴ /M	O=c1oc2ccccc2c(-c2ccc(OCCN3CCCCC3)cc2)c1-c1ccc(OCCN2CCCCC2)cc1	5.37	5.26	-3.2	10.6	22.3	5.14	1.6	5.36	40.3	–	–
–	–	–	–	–	–	–	O=c1oc2ccccc2c(-c2ccc(OCCN3CCOCC3)cc2)c1-c1ccc(OCCN2CCOCC2)cc1	< 4.00	< 4.00	–	–	–	< 4.00	–	< 4.00	–	–	–
–	–	–	–	–	–	–	CN(C)CCOc1ccc(-c2c(-c3ccc(OCCN(C)C)cc3)c3ccccc3oc2=O)cc1	4.15	4.00	–	–	–	< 4.00	–	< 4.00	–	–	–
68.2	Active	1.2	Active	Active	6	7 ×10³ /M	O=c1oc2cc(OCCN3CCCCC3)ccc2c(-c2ccccc2)c1-c1ccc(OCCN2CCCCC2)cc1	5.19	5.31	-6.5	4.9	18.6	5.28	3.7	5.29	33.4	–	–
68.8	Active	1.7	Active	Active	8	6 ×10³ /M	CCN(CC)CCOc1ccc(-c2c(-c3ccccc3)c3ccc(OCCN(CC)CC)cc3oc2=O)cc1	5.23	5.56	-7.2	3.7	15.8	5.05	-1.5	5.02	31.7	–	–
–	–	–	–	–	–	–	O=c1oc2ccccc2c(-c2ccc(O)cc2)c1-c1ccc(O)cc1	–	–	–	–	–	–	–	–	–	inactive	inactive
–	–	–	–	–	–	–	O=c1oc2cc(OCCN3CCOCC3)ccc2c(-c2ccccc2)c1-c1ccc(OCCN2CCOCC2)cc1	< 4.00	< 4.00	–	–	–	< 4.00	–	< 4.00	–	–	–
–	–	–	–	–	–	–	CN(C)CCOc1ccc(-c2c(-c3ccccc3)c3ccc(OCCN(C)C)cc3oc2=O)cc1	5.16	5.14	-0.6	4.3	13.8	5.04	-0.2	5.07	31.5	–	–
71.5	Active	4.5	Active	Active	17	1 ×10⁴ /M	CCN(CC)CCOc1ccc(-c2c(-c3ccc(OCCN(CC)CC)cc3)c3ccccc3oc2=O)cc1	4.30	4.25	–	–	–	4.33	–	4.34	–	–	–
71	Active	4	Active	Active	17	1.4 ×10⁴ /M	CN1CCN(CCOc2ccc(-c3c(-c4ccc(OCCN5CCN(C)CC5)cc4)c4ccccc4oc3=O)cc2)CC1	4.11	4.27	–	–	–	4.25	–	4.22	–	–	–
–	–	–	–	–	–	–	O=c1oc2cc(OCCN3CCCC3)ccc2c(-c2ccccc2)c1-c1ccc(OCCN2CCCC2)cc1	5.18	5.26	-2.5	5.2	16.4	5.13	-5.6	5.33	32.8	–	–
–	–	–	–	–	–	–	O=c1oc2ccccc2c(-c2ccc(OCCN3CCCC3)cc2)c1-c1ccc(OCCN2CCCC2)cc1	4.78	5.12	0.1	8.4	20.4	5.06	-0.5	5.08	39.5	–	–
–	–	–	–	–	–	–	O=c1oc2cc(O)ccc2c(-c2ccccc2)c1-c1ccc(O)cc1	–	–	–	–	–	–	–	–	–	inactive	inactive
